Values without a mark were called inactive. Activity calls are given as the source filed them.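 Rule for the calls, unless noted: active = viability at or under a set limit in both replicates, limit being median viability minus 3 SD (cut at about 48% in these data, passing the limit was not always enough); inconclusive = at or under the limit in just one replicate; inactive = at or above the limit in both replicates.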
Assay: HUVEC growth inhibition – cell-based, human, primary screen (AID 575;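 active = viability at or below 30% in both replicate assays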;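 note: 100% = median of untreated cell wells with 0.1% DMSO on each plate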)
Conditions: HUVEC proliferation, CellTiter-Glo luminescence, 72 h; at 10 µM; hits give low values
Summary of the method: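 Assay system: Primary human umbilical vein endothelial cells | Quantity: 1250 cells per well | Medium: Supplemented EBM, 2% fetal bovine serum | Detection: CellTiter-Glo luminescence measuring cellular ATP | Read-out: % viability vs DMSO wells | Plate: Collagen-coated 384-well format | Times: 72 h exposure, 37 °C, 5% CO2, 30 min RT equilibration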

SMILES | viability
CCOC(=O)c1cc(NC(=O)SCC(=O)O)c(C)nc1C | 123%
Clc1c(CSc2nc3ccccc3o2)nc2sccn12 | 82%
O=C(CCn1[nH]c(=O)c2ccccc2c1=O)NCCO | 118%
CC12CCC(C(=O)N3CCN(C(=O)C45CCC(C)(C(=O)O4)C5(C)C)CC3)(OC1=O)C2(C)C | 97.5%
COc1cccc(C2C(C(=O)c3cccs3)=C(O)C(=O)N2CCCn2ccnc2)c1OC (stereo not given) | 102%
Cc1ccc(S(=O)(=O)N(CC(=O)N2CCC(C(N)=O)CC2)Cc2ccc(F)cc2)cc1 | 110%
COc1ccc(N2CCN(C(=O)CSc3ccccc3)CC2)cc1 | 103%
COc1ccccc1N1CCN(C(=O)C2CCN(S(=O)(=O)c3ccc(F)cc3)CC2)CC1 | 70.8%
COCCN1C=C(C(=O)OC)C(c2cc3c(cc2Br)OCO3)C(C(=O)OC)=C1 | 89.2%
CC1=C(C(N)=O)C(c2ccccn2)n2nc(SCc3ccccc3)nc2N1 (stereo not given) | 94%
O=C(/C=C/N1CCOCC1)c1ccc(-c2ccccc2)cc1 | 81.8%
CCOc1ccc(NS(=O)(=O)c2cc(Cl)ccc2OC)cc1 | 91%
COc1ccc(NC(=O)CC2CCCCC2)cc1OC | 94.6%
Cc1oc(-c2cccc(Cl)c2)nc1CN1CCC(C(=O)N2CCN(c3ccccc3F)CC2)CC1 | 4.6% (active)
O=C(Nc1ccc2c(c1)OCCO2)C1CCN(C(=O)c2ccc(F)cc2)CC1 | 94.9%
CCOC(=O)Nc1c(O)ccc2oc(C)c(-c3ccccc3)c12 | 68.7%
O=C(CCNS(=O)(=O)c1cccs1)Nc1ccccc1F | 121%
CCOC(=O)N1CCN(C(=O)CN(C2CCCCC2)S(=O)(=O)c2ccc(F)cc2)CC1 | 97.3%
O=C(COc1ccc(F)cc1)Nc1ccc(-n2cnnn2)cc1 | 107%
O=C(Cn1c(=O)sc2ccccc21)NCCOc1ccccc1F | 108%

SMILES | viability
O=C(c1ccco1)c1nnn(Cc2ccccc2)c1-c1ccccc1 | 102%
O=C(Nc1ncc(Cc2ccccc2)s1)C1CCCO1 (stereo not given) | 84.3%
CC1=C(C(=O)OC2CCCCCC2)C(c2ccc(C)o2)C2=C(CCCC2=O)N1 (stereo not given) | 102%
CC12CN3CCN(CC(C3)C1(O)CN1CCCCC1)C2 (stereo not given) | 95.5%
CCn1c(C(C#N)/C(=N\S(=O)(=O)c2cccs2)c2ccccc2)nc2ccccc21 (stereo not given) | 96.2%
CCOC(=O)N1CCN(C(=O)c2cnn(-c3ccccc3)c2NC(=O)c2ccccc2F)CC1 | 98.8%
O=C(CCC(=O)OCC(=O)c1ccccc1)NC1CCCCC1 | 108%
O=C(Nc1nc2c(s1)CCCC2)C1COc2ccccc2O1 (stereo not given) | 63.1%
CCN(CC)S(=O)(=O)c1ccc2c(c1)nc(SCn1nnc3ccccc3c1=O)n2CC | 81.1%
Cc1ccc(N2C(=O)c3oc4ccccc4c(=O)c3C2c2cccc(O)c2)nc1 (stereo not given) | 59.1%
COc1cc(C(=O)NCCc2ccc3c(c2)OCCO3)ccc1OCC(=O)N1CCOCC1 | 112%
O=C(CN1CCN(Cc2ccccc2)CC1)NCC1COc2ccccc2O1 (stereo not given) | 110%
Cc1nonc1NC(=O)c1ccccc1Br | 95.8%
Cc1cc(NC(=O)CSc2nc3c(c(-c4cccnc4)c2C#N)CCC3)no1 | 111%
Cc1onc(-c2ccccc2)c1C(=O)NCc1cccnc1 | 100%
OC(CNCCc1ccccc1)c1ccccc1 (stereo not given) | 101%
Cc1ccc(C)n1-c1ccc(N2CCOCC2)cc1 | 86.4%
C#CCOC(=O)C1C2C=CC(C2)C1C(=O)O (stereo not given) | 109%
Cc1ccc(C(=O)Nc2c(C(=O)N3CCOCC3)cnn2-c2ccccc2)cc1 | 94.5%
Clc1cccc(-c2nnc(-c3ccccc3)o2)c1 | 78.7%

Assay: growth inhibitors of H69AR lung tumor, primary screen, human, duplicate replicates (AID 580);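 note: 100% = mean luminescence of untreated wells and 0% = no signal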
Conditions: H69AR lung tumor cells viability, ATP luminescence, 72 h; at 10 µM; hits give low values

SMILES | viability
CCOC(=O)c1cc(NC(=O)SCC(=O)O)c(C)nc1C | 88.1%
Clc1c(CSc2nc3ccccc3o2)nc2sccn12 | 92.9%
O=C(CCn1[nH]c(=O)c2ccccc2c1=O)NCCO | 89.3%
CC12CCC(C(=O)N3CCN(C(=O)C45CCC(C)(C(=O)O4)C5(C)C)CC3)(OC1=O)C2(C)C | 105%
COc1cccc(C2C(C(=O)c3cccs3)=C(O)C(=O)N2CCCn2ccnc2)c1OC (stereo not given) | 109%
Cc1ccc(S(=O)(=O)N(CC(=O)N2CCC(C(N)=O)CC2)Cc2ccc(F)cc2)cc1 | 100%
COc1ccc(N2CCN(C(=O)CSc3ccccc3)CC2)cc1 | 95.5%
COc1ccccc1N1CCN(C(=O)C2CCN(S(=O)(=O)c3ccc(F)cc3)CC2)CC1 | 87.5%
COCCN1C=C(C(=O)OC)C(c2cc3c(cc2Br)OCO3)C(C(=O)OC)=C1 | 84.5%
CC1=C(C(N)=O)C(c2ccccn2)n2nc(SCc3ccccc3)nc2N1 (stereo not given) | 93.8%
O=C(/C=C/N1CCOCC1)c1ccc(-c2ccccc2)cc1 | 89.5%
CCOc1ccc(NS(=O)(=O)c2cc(Cl)ccc2OC)cc1 | 70.8%
COc1ccc(NC(=O)CC2CCCCC2)cc1OC | 103%
Cc1oc(-c2cccc(Cl)c2)nc1CN1CCC(C(=O)N2CCN(c3ccccc3F)CC2)CC1 | 32.3% (active)
O=C(Nc1ccc2c(c1)OCCO2)C1CCN(C(=O)c2ccc(F)cc2)CC1 | 92.5%
CCOC(=O)Nc1c(O)ccc2oc(C)c(-c3ccccc3)c12 | 99.8%
O=C(CCNS(=O)(=O)c1cccs1)Nc1ccccc1F | 108%
CCOC(=O)N1CCN(C(=O)CN(C2CCCCC2)S(=O)(=O)c2ccc(F)cc2)CC1 | 97.7%
O=C(COc1ccc(F)cc1)Nc1ccc(-n2cnnn2)cc1 | 93.1%
O=C(Cn1c(=O)sc2ccccc21)NCCOc1ccccc1F | 99.4%

SMILES | viability
O=C(c1ccco1)c1nnn(Cc2ccccc2)c1-c1ccccc1 | 85.1%
O=C(Nc1ncc(Cc2ccccc2)s1)C1CCCO1 (stereo not given) | 103%
CC1=C(C(=O)OC2CCCCCC2)C(c2ccc(C)o2)C2=C(CCCC2=O)N1 (stereo not given) | 97.2%
CC12CN3CCN(CC(C3)C1(O)CN1CCCCC1)C2 (stereo not given) | 92.5%
CCn1c(C(C#N)/C(=N\S(=O)(=O)c2cccs2)c2ccccc2)nc2ccccc21 (stereo not given) | 81.7%
CCOC(=O)N1CCN(C(=O)c2cnn(-c3ccccc3)c2NC(=O)c2ccccc2F)CC1 | 92%
O=C(CCC(=O)OCC(=O)c1ccccc1)NC1CCCCC1 | 101%
O=C(Nc1nc2c(s1)CCCC2)C1COc2ccccc2O1 (stereo not given) | 88.3%
CCN(CC)S(=O)(=O)c1ccc2c(c1)nc(SCn1nnc3ccccc3c1=O)n2CC | 83.2%
Cc1ccc(N2C(=O)c3oc4ccccc4c(=O)c3C2c2cccc(O)c2)nc1 (stereo not given) | 91.8%
COc1cc(C(=O)NCCc2ccc3c(c2)OCCO3)ccc1OCC(=O)N1CCOCC1 | 93.3%
O=C(CN1CCN(Cc2ccccc2)CC1)NCC1COc2ccccc2O1 (stereo not given) | 93.2%
Cc1nonc1NC(=O)c1ccccc1Br | 91.8%
Cc1cc(NC(=O)CSc2nc3c(c(-c4cccnc4)c2C#N)CCC3)no1 | 90.9%
Cc1onc(-c2ccccc2)c1C(=O)NCc1cccnc1 | 99.4%
OC(CNCCc1ccccc1)c1ccccc1 (stereo not given) | 91.2%
Cc1ccc(C)n1-c1ccc(N2CCOCC2)cc1 | 77.9%
C#CCOC(=O)C1C2C=CC(C2)C1C(=O)O (stereo not given) | 93.6%
Cc1ccc(C(=O)Nc2c(C(=O)N3CCOCC3)cnn2-c2ccccc2)cc1 | 91.8%
Clc1cccc(-c2nnc(-c3ccccc3)o2)c1 | 76.7%
